Source: ChEMBL document CHEMBL3124833, “Achiral pyrazinone-based inhibitors of the hepatitis C virus NS3 protease and drug-resistant variants with elongated substituents directed toward the S2 pocket” (J Med Chem, 2014)
Values after ≈ are worked out from the molar mass of the structure shown. Blank lines part the entries; values can stand above or below the molecule they belong to.

How the values were obtained:
[1] = Inhibition of full-length wild-type HCV NS3 protease; set-up: species or system Hepacivirus hominis
How it was run: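 Ki was determined in vitro with full-length NS3 protease (genotype 1a construct, expressed and purified by earlier methods) and the central part of NS4A as cofactor.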

[2] = Half life in human liver microsomes at 1 uM by LC-MS/MS analysis; format: ADME
How it was run: (§1)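 Compounds were incubated with pooled human liver microsomes (0.5 mg/mL) over 0–40 min. In vitro t1/2 and intrinsic clearance (Clint, μL/min/mg) were calculated with previously published models.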

[3] = Intrinsic clearance in human liver microsomes at 1 uM up to 40 mins by LC-MS/MS analysis in presence of NADPH; format: ADME; how it was run: as §1
[4] = Apparent permeability from apical to basolateral side in human Caco2 cells at 10 uM by LC-MS analysis; format: ADME, cell-based; conditions: Caco-2
How it was run: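 Apparent permeability coefficients (Papp) were derived from transport rates across Caco-2 cell monolayers. The assay used a modified, more physiological medium because the compounds adsorbed strongly to plasticware.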

[5] = Solubility of the compound in phosphate buffered saline at pH 7.4 after 1 hr by LC-MS/MS analysis; format: physicochemical
How it was run: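 Solubility was measured in phosphate-buffered saline at pH 7.4 with a final DMSO concentration of 1%.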

NS3 protease [6] = molecular target: NS3 protease (Hepacivirus C, UniProt C1KIQ2, D168V); assay: Inhibition of full-length HCV NS3 protease D168V mutant; set-up: species or system Hepacivirus hominis
How it was run: (§2)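 Ki determined in vitro against full-length NS3 protease variants carrying A156T, D168V or R155K substitutions, with the central part of NS4A as cofactor. Enzymes were expressed and purified by previously published methods. The R155K variant (genotype 1a) had the Arg→Lys change introduced at position 155 by PCR.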

NS3 protease [7] = molecular target: NS3 protease (Hepatitis C virus subtype 1b, UniProt Q0ZMF1, A156T); assay: Inhibition of full-length HCV NS3 protease A156T mutant; set-up: species or system Hepacivirus hominis; how it was run: as §2

Structure (SMILES): Cc1c(Cl)nc(NC(=O)OC(C)(C)C)c(=O)n1C(C(=O)Nc1ccccc1C(=O)NS(=O)(=O)c1ccc(C(F)(F)F)cc1)c1ccccc1 (configuration not stated)
Ki [1]: 3800 nM

Structure (SMILES): CC(C)(C)NC(=O)Nc1nc(Cl)c(-c2cccc(Br)c2)n(CC(=O)Nc2ccccc2C(=O)NS(=O)(=O)c2ccc(C(F)(F)F)cc2)c1=O
Ki [1]: 600 nM

Structure (SMILES): CC(C)(C)NC(=O)Nc1nc(Cl)c(Cc2ccc(Br)cc2)n(CC(=O)Nc2ccccc2C(=O)NS(=O)(=O)c2ccc(C(F)(F)F)cc2)c1=O
Ki [1]: 440 nM

Structure (SMILES): CC(C)(C)NC(=O)Nc1nc(Cl)c(-c2ccc(-c3cccnc3)cc2)n(CC(=O)Nc2ccccc2C(=O)NS(=O)(=O)c2ccc(C(F)(F)F)cc2)c1=O
half-life at 1 µM [2]: 82 min
microsomal CLint at 1 µM [3]: 17 µL/min/mg
Papp A→B at 10 µM [4]: 70 nm/s
solubility at 1 h [5]: 53 µM (≈ 41.5 µg/mL)
Ki (NS3 protease [6]): 1520 nM
Ki (NS3 protease [7]): 740 nM
Ki [1]: 440 nM

Structure (SMILES): CC(C)(C)NC(=O)Nc1nc(Cl)c(-c2ccccc2-c2cccnc2)n(CC(=O)Nc2ccccc2C(=O)NS(=O)(=O)c2ccc(C(F)(F)F)cc2)c1=O
Ki [1]: 2100 nM

Structure (SMILES): CC(C)(C)NC(=O)Nc1nc(Cl)c(Cc2ccc(-c3cccnc3)cc2)n(CC(=O)Nc2ccccc2C(=O)NS(=O)(=O)c2ccc(C(F)(F)F)cc2)c1=O
Ki [1]: 540 nM

Structure (SMILES): CC(C)(C)NC(=O)Nc1nc(Cl)c(Cc2cccc(-c3cccnc3)c2)n(CC(=O)Nc2ccccc2C(=O)NS(=O)(=O)c2ccc(C(F)(F)F)cc2)c1=O
Ki [1]: 810 nM

Structure (SMILES): CC(C)(C)NC(=O)Nc1nc(Cl)c(Cc2ccccc2-c2cccnc2)n(CC(=O)Nc2ccccc2C(=O)NS(=O)(=O)c2ccc(C(F)(F)F)cc2)c1=O
Ki [1]: 1100 nM

Structure (SMILES): CC(C)(C)NC(=O)Nc1nc(Cl)c(Cc2ccccc2)n(C(C(=O)Nc2ccccc2C(=O)NS(=O)(=O)c2ccc(C(F)(F)F)cc2)c2ccccc2)c1=O (configuration not stated)
Ki [1]: 700 nM

Structure (SMILES): CC(C)(C)NC(=O)Nc1nc(Cl)cn(CC(=O)Nc2ccccc2C(=O)NS(=O)(=O)c2ccc(C(F)(F)F)cc2)c1=O
Ki [1]: 1900 nM

Structure (SMILES): CC(C)(C)NC(=O)Nc1nc(Cl)c(COCc2ccccc2)n(CC(=O)Nc2ccccc2C(=O)NS(=O)(=O)c2ccc(C(F)(F)F)cc2)c1=O
half-life at 1 µM [2]: 81 min
microsomal CLint at 1 µM [3]: 17 µL/min/mg
Papp A→B at 10 µM [4]: 40 nm/s
solubility at 1 h [5]: 22 µM (≈ 16.5 µg/mL)
Ki [1]: 560 nM

Structure (SMILES): CC(C)(C)NC(=O)Nc1nc(Cl)c(CCC2CCCCC2)n(CC(=O)Nc2ccccc2C(=O)NS(=O)(=O)c2ccc(C(F)(F)F)cc2)c1=O
half-life at 1 µM [2]: 27 min
microsomal CLint at 1 µM [3]: 52 µL/min/mg
Papp A→B at 10 µM [4]: 1.2 nm/s
solubility at 1 h [5]: 31 µM (≈ 22.9 µg/mL)
Ki (NS3 protease [6]): 320 nM
Ki (NS3 protease [7]): 170 nM
Ki [1]: 110 nM

Structure (SMILES): Cc1c(Cl)nc(NC(=O)NC(C)(C)C)c(=O)n1C(C(=O)NC(CC1CCC1)C(=O)C(N)=O)c1ccccc1 (configuration not stated)
Ki [1]: 6200 nM

Structure (SMILES): CC(C)(C)NC(=O)Nc1nc(Cl)c(Cc2ccccc2)n(CC(=O)Nc2ccccc2C(=O)NS(=O)(=O)c2ccc(C(F)(F)F)cc2)c1=O
Ki [1]: 660 nM

Structure (SMILES): CC(C)(C)NC(=O)Nc1nc(Cl)c(Cc2ccccc2)n(CC(=O)NC(CC2CCC2)C(=O)C(N)=O)c1=O (configuration not stated)
Ki [1]: 7100 nM

Structure (SMILES): Cc1c(Cl)nc(NC(=O)NC(C)(C)C)c(=O)n1C(C(=O)Nc1ccccc1C(=O)NS(=O)(=O)c1ccc(C(F)(F)F)cc1)c1ccccc1 (racemic)
half-life at 1 µM [2]: 54 min
microsomal CLint at 1 µM [3]: 26 µL/min/mg
Papp A→B at 10 µM [4]: 11 nm/s
solubility at 1 h [5]: 38 µM (≈ 27.3 µg/mL)
Ki (NS3 protease [6]): 1260 nM
Ki (NS3 protease [7]): 930 nM
Ki [1]: 390 nM

Structure (SMILES): COc1ccc2c(O[C@@H]3C[C@H]4C(=O)N[C@]5(C(=O)O)C[C@H]5/C=C\CCCCC[C@H](NC(=O)OC5CCCC5)C(=O)N4C3)cc(-c3csc(NC(C)C)n3)nc2c1 [CILUPREVIR]
Ki (NS3 protease [6]): 200 nM
Ki (NS3 protease [7]): 120 nM
Ki [1]: 0.089 nM

Structure (SMILES): CCC[C@H](NC(=O)[C@@H]1[C@H]2CCC[C@H]2CN1C(=O)[C@@H](NC(=O)[C@@H](NC(=O)c1cnccn1)C1CCCCC1)C(C)(C)C)C(=O)C(=O)NC1CC1 [TELAPREVIR]
Ki (NS3 protease [6]): 3.9 nM
Ki (NS3 protease [7]): 6100 nM
Ki [1]: 15 nM

Results, then the molecule that gave them:

Ki [1]: 380 nM
Structure (SMILES): CC(C)(C)NC(=O)Nc1nc(Cl)c(-c2ccc(Br)cc2)n(CC(=O)Nc2ccccc2C(=O)NS(=O)(=O)c2ccc(C(F)(F)F)cc2)c1=O

Ki [1]: 400 nM
Structure (SMILES): CC(C)(C)NC(=O)Nc1nc(Cl)c(-c2ccccc2Br)n(CC(=O)Nc2ccccc2C(=O)NS(=O)(=O)c2ccc(C(F)(F)F)cc2)c1=O

Ki [1]: 290 nM
Structure (SMILES): CC(C)(C)NC(=O)Nc1nc(Cl)c(Cc2cccc(Br)c2)n(CC(=O)Nc2ccccc2C(=O)NS(=O)(=O)c2ccc(C(F)(F)F)cc2)c1=O

Ki [1]: 250 nM
Structure (SMILES): CC(C)(C)NC(=O)Nc1nc(Cl)c(Cc2ccccc2Br)n(CC(=O)Nc2ccccc2C(=O)NS(=O)(=O)c2ccc(C(F)(F)F)cc2)c1=O

Ki [1]: 390 nM
Structure (SMILES): CC(C)(C)NC(=O)Nc1nc(Cl)c(-c2cccc(-c3cccnc3)c2)n(CC(=O)Nc2ccccc2C(=O)NS(=O)(=O)c2ccc(C(F)(F)F)cc2)c1=O

half-life at 1 µM [2]: > 100 min
microsomal CLint at 1 µM [3]: < 13 µL/min/mg
Papp A→B at 10 µM [4]: 3 nm/s
solubility at 1 h [5]: 23 µM (≈ 16.9 µg/mL)
Ki [1]: 120 nM
Structure (SMILES): CC(C)(C)NC(=O)Nc1nc(Cl)c(CCc2ccccc2)n(CC(=O)Nc2ccccc2C(=O)NS(=O)(=O)c2ccc(C(F)(F)F)cc2)c1=O

Ki [1]: 140 nM
Structure (SMILES): CC(C)(C)NC(=O)Nc1nc(Cl)c(CCCc2ccccc2)n(CC(=O)Nc2ccccc2C(=O)NS(=O)(=O)c2ccc(C(F)(F)F)cc2)c1=O

Ki [1]: 330 nM
Structure (SMILES): CC(C)(C)NC(=O)Nc1nc(Cl)c(Cc2ccc3ccccc3c2)n(CC(=O)Nc2ccccc2C(=O)NS(=O)(=O)c2ccc(C(F)(F)F)cc2)c1=O

Ki [1]: 290 nM
Structure (SMILES): CC(C)(C)NC(=O)Nc1nc(Cl)c(Cc2cccc3ccccc23)n(CC(=O)Nc2ccccc2C(=O)NS(=O)(=O)c2ccc(C(F)(F)F)cc2)c1=O

half-life at 1 µM [2]: 42 min
microsomal CLint at 1 µM [3]: 33 µL/min/mg
Papp A→B at 10 µM [4]: 0.4 nm/s
solubility at 1 h [5]: 21 µM (≈ 14.7 µg/mL)
Ki [1]: 160 nM
Structure (SMILES): CCCCCc1c(Cl)nc(NC(=O)NC(C)(C)C)c(=O)n1CC(=O)Nc1ccccc1C(=O)NS(=O)(=O)c1ccc(C(F)(F)F)cc1
